In ChEMBL document CHEMBL5136958, “The development of HEC-866 and its analogues for the treatment of idiopathic pulmonary fibrosis” (RSC Med Chem, 2021):
pIC50: −log10 of the molar value. Calls of active or inactive are those of the source. The calls are words filed in the database; no cut-off is given here.

What was measured:
[1] = Oral bioavailability in cynomolgus monkey at 5 mg/kg by LC-MS/MS analysis; assay type: ADME, organism-based, Macaca fascicularis; conditions: in vivo
HFL1 [2] = assay: Antiproliferative activity against human HFL1 cells assessed as reduction in cell proliferation measured after 24 hrs by CCK-8 assay; assay type: functional, cell-based; conditions: HFL1, 24 h
How it was run: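 Human fetal lung fibroblasts (HFL-1); growth inhibition quantified with CCK-8; IC50 averaged from 3 experiments, each in duplicate.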

[3] = Volume of distribution at steady state in dog at 1 mg/kg, iv by LC-MS/MS analysis; assay type: ADME, organism-based, Canis lupus familiaris; conditions: in vivo, read-out: Vdss
[4] = Oral bioavailability in dog at 5 mg/kg by LC-MS/MS analysis; assay type: ADME, organism-based, Canis lupus familiaris; conditions: in vivo
[5] = Half life in monkey liver microsomes by LC-MS/MS analysis; assay type: ADME, Macaca mulatta, Microsome; conditions: rhesus monkey
How it was run: (§1)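 Liver microsomes (human, monkey, dog, rat, mouse) incubated with test compound at 37 °C with NADPH cofactor; samples at 0, 5, 15, 30, 60 min for half-life and in vitro CLint.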

[6] = Half life in dog at 5 mg/kg, po by LC-MS/MS analysis; assay type: ADME, organism-based, Canis lupus familiaris; conditions: in vivo
Cytochrome P450 3A4 = Cytochrome P450 3A4 (Homo sapiens, UniProt P08684); assay: Inhibition of CYP3A4 in human liver microsomes by LC-MS/MS analysis; assay type: ADME, Microsome
How it was run: (§2)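 Human microsomes incubated with CYP-specific substrates (1A2, 2C9, 2C19, 2D6, 3A4) and test compound at 0.0–10 μM; IC50 determined.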

[7] = Toxicity in po dosed Sprague-Dawley rat administered once daily for 28 days; assay type: organism-based; conditions: in vivo, time 28 day
HFL1 [8] = assay: Antifibrotic activity in TGF-beta1-induced HFL1 cell injury assessed as down regulation of collagen 3 mRNA expression at 0.625 to 10 uM measured after 24 hrs by RT-PCR analysis; assay type: functional, cell-based; conditions: Homo sapiens, dose 0.625-10 µM
How it was run: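 TGF-β1-induced HFL-1 cells treated 24 h (test range 0.625–10 μM; comparator 3 mM); collagen 1 and collagen 3 mRNA measured by RT-PCR; mean of n = 3.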

[9] = Half life in human liver microsomes by LC-MS/MS analysis; assay type: ADME, Microsome; how it was run: as §1
[10] = Clearance in cynomolgus monkey at 1 mg/kg, iv by LC-MS/MS analysis; assay type: ADME, organism-based, Macaca fascicularis; conditions: in vivo
[11] = AUClast in cynomolgus monkey at 5 mg/kg, po by LC-MS/MS analysis; assay type: ADME, organism-based, Macaca fascicularis; parameters: time 0 - last, dose 5 mg/kg, route po; conditions: in vivo
Cytochrome P450 2D6 = Cytochrome P450 2D6 (Homo sapiens, UniProt P10635); assay: Inhibition of CYP2D6 in human liver microsomes by LC-MS/MS analysis; assay type: ADME, Microsome; how it was run: as §2
[12] = Cmax in Sprague-Dawley rat model of bleomycin-induced pulmonary fibrosis at 5 mg/kg, po by LC-MS/MS analysis; assay type: ADME, organism-based; parameters: dose 5 mg/kg, route po; conditions: in vivo
How it was run: (§3)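 Male Sprague-Dawley rats with induced pulmonary fibrosis; single i.v. (2.0 mg kg⁻¹) or p.o. (5.0 mg kg⁻¹) administration. Plasma samples stored at −70 °C; the supernatant was analysed by LC-MS/MS for PK parameters.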

Cytochrome P450 2C9 = Cytochrome P450 2C9 (Homo sapiens, UniProt P11712); assay: Inhibition of CYP2C9 in human liver microsomes by LC-MS/MS analysis; assay type: ADME, Microsome; how it was run: as §2
[13] = Intrinsic clearance in monkey liver microsomes by LC-MS/MS analysis; assay type: ADME, Macaca mulatta, Microsome; conditions: rhesus monkey, read-out: CLH
How it was run: (§4)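 Liver microsomes were incubated with the compound at 37 °C with NADPH as cofactor and sampled at 0, 5, 15, 30 and 60 min. Half-life (min) and in vitro CLint (mL min⁻¹ kg) were derived from these samples.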

[14] = Mutagenecity in Salmonella typhimurium TA98 at 7.8 to 1000 ug measured after 2 to 3 days by mini-Ames test; assay type: toxicity, Salmonella enterica subsp. enterica serovar Typhimurium; conditions: dose lower 7.8 µg, time lower 2 day, dose upper 1000 µg, time upper 3 day
How it was run: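 Bacterial reverse mutation assay scoring reverse gene mutations at the histidine locus in Salmonella typhimurium strains TA98 and TA100.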

[15] = AUClast in Sprague-Dawley rat model of bleomycin-induced pulmonary fibrosis at 2 mg/kg, iv by LC-MS/MS analysis; assay type: ADME, organism-based; parameters: time 0 - last, dose 2 mg/kg, route iv; conditions: in vivo; how it was run: as §3
[16] = Half life in rat liver microsomes by LC-MS/MS analysis; assay type: ADME, Microsome; how it was run: as §1
[17] = target: Voltage-gated inwardly rectifying potassium channel KCNH2 (Homo sapiens, UniProt Q12809); assay: Inhibition of human ERG stably expressed in CHO cells by automated Qpatch clamp method; assay type: toxicity, cell-based
How it was run: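 CHO cell line stably transfected with hERG cDNA expressing hERG channels; channel inhibition measured, IC50 reported.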

[18] = Cmax in cynomolgus monkey at 5 mg/kg, po by LC-MS/MS analysis; assay type: ADME, organism-based, Macaca fascicularis; parameters: dose 5 mg/kg, route po; conditions: in vivo
[19] = Intrinsic clearance in rat liver microsomes by LC-MS/MS analysis; assay type: ADME, Microsome; conditions: read-out: CLH; how it was run: as §4
[20] = Clearance in dog at 1 mg/kg, iv by LC-MS/MS analysis; assay type: ADME, organism-based, Canis lupus familiaris; conditions: in vivo
[21] = AUC(infinity) in Sprague-Dawley rat model of bleomycin-induced pulmonary fibrosis at 5 mg/kg, po by LC-MS/MS analysis; assay type: ADME, organism-based; parameters: time infinity, dose 5 mg/kg, route po; conditions: in vivo; how it was run: as §3
[22] = Half life in Sprague-Dawley rat model of bleomycin-induced pulmonary fibrosis at 2 mg/kg, iv by LC-MS/MS analysis; assay type: ADME, organism-based; conditions: in vivo; how it was run: as §3
[23] = Intrinsic clearance in mouse liver microsomes by LC-MS/MS analysis; assay type: ADME, Microsome; conditions: read-out: CLH; how it was run: as §4
[24] = Oral bioavailability in Sprague-Dawley rat model of bleomycin-induced pulmonary fibrosis at 5 mg/kg by LC-MS/MS analysis; assay type: ADME, organism-based; conditions: in vivo
How it was run: (§5)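 Male Sprague-Dawley rats with induced pulmonary fibrosis were dosed 2.0 mg kg⁻¹ i.v. or 5.0 mg kg⁻¹ p.o. Plasma was stored at -70 °C, and the supernatant was analysed by LC-MS/MS.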

[25] = Volume of distribution at steady state in Sprague-Dawley rat model of bleomycin-induced pulmonary fibrosis at 2 mg/kg, iv by LC-MS/MS analysis; assay type: ADME, organism-based; conditions: in vivo, read-out: Vdss; how it was run: as §5
Cytochrome P450 1A2 = target: T1, Cytochrome P450 1A2 (Homo sapiens, UniProt P05177); assay: Inhibition of CYP1A2 in human liver microsomes by LC-MS/MS analysis; assay type: ADME, Microsome; how it was run: as §2
T1 sequence (P05177 whole entry): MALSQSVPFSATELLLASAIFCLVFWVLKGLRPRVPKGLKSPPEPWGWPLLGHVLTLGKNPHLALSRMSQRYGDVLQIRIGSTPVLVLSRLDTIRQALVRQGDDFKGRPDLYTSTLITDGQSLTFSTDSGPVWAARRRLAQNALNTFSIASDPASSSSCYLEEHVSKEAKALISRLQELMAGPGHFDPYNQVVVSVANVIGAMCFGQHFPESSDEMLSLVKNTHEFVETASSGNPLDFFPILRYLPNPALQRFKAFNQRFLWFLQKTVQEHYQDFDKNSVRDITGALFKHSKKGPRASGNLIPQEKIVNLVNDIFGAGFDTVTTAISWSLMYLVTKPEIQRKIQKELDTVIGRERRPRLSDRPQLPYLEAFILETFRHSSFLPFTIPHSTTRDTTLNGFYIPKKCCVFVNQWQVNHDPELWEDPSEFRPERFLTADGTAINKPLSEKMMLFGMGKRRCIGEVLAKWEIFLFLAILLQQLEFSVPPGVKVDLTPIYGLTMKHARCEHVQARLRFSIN

[26] = Half life in dog liver microsomes by LC-MS/MS analysis; assay type: ADME, Canis lupus familiaris, Microsome; how it was run: as §1
[27] = AUC(infinity) in Sprague-Dawley rat model of bleomycin-induced pulmonary fibrosis at 2 mg/kg, iv by LC-MS/MS analysis; assay type: ADME, organism-based; parameters: time infinity, dose 2 mg/kg, route iv; conditions: in vivo; how it was run: as §3

Chain of Cytochrome P450 2C9 (P11712 whole entry): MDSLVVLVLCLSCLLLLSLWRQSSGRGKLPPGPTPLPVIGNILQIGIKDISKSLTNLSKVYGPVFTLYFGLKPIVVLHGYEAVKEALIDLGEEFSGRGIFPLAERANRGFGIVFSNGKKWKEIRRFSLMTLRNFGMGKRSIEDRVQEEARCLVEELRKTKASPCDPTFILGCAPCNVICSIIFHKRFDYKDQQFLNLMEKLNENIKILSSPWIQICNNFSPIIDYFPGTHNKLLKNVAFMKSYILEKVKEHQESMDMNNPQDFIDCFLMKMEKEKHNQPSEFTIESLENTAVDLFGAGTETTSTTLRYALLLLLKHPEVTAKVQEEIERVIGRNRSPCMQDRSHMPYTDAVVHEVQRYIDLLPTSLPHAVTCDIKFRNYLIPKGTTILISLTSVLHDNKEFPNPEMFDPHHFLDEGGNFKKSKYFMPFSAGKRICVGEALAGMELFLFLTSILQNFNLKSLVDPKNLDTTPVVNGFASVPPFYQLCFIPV
Chain of Voltage-gated inwardly rectifying potassium channel KCNH2 (Q12809 whole entry): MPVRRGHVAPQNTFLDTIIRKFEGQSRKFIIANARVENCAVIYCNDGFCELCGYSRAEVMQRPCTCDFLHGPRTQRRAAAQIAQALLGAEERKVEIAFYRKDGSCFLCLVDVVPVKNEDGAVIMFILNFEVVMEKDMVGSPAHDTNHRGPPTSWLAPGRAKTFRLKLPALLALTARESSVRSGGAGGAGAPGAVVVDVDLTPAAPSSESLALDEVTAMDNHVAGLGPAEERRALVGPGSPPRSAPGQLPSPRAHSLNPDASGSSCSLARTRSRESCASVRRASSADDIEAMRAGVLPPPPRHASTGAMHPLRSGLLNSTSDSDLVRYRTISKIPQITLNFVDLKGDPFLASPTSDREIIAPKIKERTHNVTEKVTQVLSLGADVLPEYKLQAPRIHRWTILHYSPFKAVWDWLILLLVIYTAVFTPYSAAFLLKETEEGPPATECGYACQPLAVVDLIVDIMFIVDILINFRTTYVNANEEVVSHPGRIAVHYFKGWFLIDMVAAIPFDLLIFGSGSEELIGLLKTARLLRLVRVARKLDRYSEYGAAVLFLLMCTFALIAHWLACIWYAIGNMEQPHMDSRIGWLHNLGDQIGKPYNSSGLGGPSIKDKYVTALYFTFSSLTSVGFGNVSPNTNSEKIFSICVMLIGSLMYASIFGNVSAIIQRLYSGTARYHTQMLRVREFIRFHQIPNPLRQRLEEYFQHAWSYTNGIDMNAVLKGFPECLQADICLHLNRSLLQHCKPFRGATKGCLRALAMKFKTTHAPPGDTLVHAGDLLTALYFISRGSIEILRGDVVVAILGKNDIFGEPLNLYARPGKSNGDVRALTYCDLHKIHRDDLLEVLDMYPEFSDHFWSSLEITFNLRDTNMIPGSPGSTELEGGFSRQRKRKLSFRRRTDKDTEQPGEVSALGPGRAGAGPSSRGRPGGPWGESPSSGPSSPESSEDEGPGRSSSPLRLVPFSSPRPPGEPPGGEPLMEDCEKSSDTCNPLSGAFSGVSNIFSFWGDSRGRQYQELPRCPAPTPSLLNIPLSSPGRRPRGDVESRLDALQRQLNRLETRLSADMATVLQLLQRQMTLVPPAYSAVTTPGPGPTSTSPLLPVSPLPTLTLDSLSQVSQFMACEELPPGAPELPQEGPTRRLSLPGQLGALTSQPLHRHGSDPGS
Chain of Cytochrome P450 2D6 (P10635 whole entry): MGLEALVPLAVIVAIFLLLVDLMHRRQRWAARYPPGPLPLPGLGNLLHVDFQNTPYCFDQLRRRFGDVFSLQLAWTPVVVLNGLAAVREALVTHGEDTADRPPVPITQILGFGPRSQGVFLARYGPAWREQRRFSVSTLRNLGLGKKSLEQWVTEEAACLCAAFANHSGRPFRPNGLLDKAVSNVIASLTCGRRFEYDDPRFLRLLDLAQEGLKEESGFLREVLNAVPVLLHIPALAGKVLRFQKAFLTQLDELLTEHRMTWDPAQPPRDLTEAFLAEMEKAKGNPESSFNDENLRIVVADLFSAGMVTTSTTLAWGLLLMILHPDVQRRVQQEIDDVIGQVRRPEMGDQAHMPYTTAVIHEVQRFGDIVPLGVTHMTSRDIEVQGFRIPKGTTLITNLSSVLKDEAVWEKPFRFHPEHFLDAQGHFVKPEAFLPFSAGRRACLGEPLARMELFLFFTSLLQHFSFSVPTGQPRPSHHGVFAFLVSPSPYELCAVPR
Chain of Cytochrome P450 3A4 (P08684 whole entry): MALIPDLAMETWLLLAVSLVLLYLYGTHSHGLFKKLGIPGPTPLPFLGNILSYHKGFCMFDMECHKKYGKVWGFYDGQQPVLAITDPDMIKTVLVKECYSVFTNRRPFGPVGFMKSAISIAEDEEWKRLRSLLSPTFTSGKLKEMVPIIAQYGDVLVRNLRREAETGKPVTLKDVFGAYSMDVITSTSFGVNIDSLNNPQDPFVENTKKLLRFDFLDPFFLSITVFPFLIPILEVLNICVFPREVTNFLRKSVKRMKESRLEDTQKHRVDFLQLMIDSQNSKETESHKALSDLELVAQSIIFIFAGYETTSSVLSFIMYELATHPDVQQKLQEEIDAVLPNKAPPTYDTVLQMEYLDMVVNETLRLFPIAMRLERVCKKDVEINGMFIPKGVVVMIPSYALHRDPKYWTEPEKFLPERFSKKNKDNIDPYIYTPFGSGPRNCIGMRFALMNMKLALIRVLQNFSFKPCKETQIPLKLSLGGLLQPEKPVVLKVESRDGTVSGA

## Cc1cc(=O)n(-c2ccc(N3CCC(Cc4ccc(Cl)c(F)c4)CC3)c(Cl)c2)c(C)n1
[1]
  bioavailability: 72%
HFL1 [2]
  pIC50: 4.22
[3]
  Vd: 1.8 L/kg
[4]
  bioavailability: 15%
[5]
  half-life: 0.695 h
[6]
  half-life: 27 h
Cytochrome P450 3A4
  pIC50: < 5.00
[7]
  MTD at 672 h: > 500 mg/kg
HFL1 [8]
  Activity: Active
[9]
  half-life: 1.73 h
[10]
  clearance: 3.33 mL/min/kg
[11]
  AUC(0-t): 12900 ng·h/mL
Cytochrome P450 2D6
  pIC50: < 5.00
[12]
  Cmax: 1120 ng/mL
Cytochrome P450 2C9
  pIC50: < 5.00
[13]
  CLint scaled: 48.6 mL/min/kg
[14]
  Activity: Non-Toxic
[15]
  AUC(0-t): 4280 ng·h/mL
[16]
  half-life: 1.71 h
[17]
  pIC50: < 4.52
[18]
  Cmax: 1060 ng/mL
[19]
  CLint scaled: 24.2 mL/min/kg
[20]
  clearance: 1.67 mL/min/kg
[21]
  AUC(0-inf): 17100 ng·h/mL
[22]
  half-life: 26 h
[23]
  CLint scaled: 77 mL/min/kg
[24]
  bioavailability: 105%
[25]
  Vd: 8.2 L/kg
Cytochrome P450 1A2
  pIC50: < 5.00
[26]
  half-life: 4.93 h
[27]
  AUC(0-inf): 7980 ng·h/mL
